pIC50: −log10 of the molar value. Calls of active or inactive are those of the source. No cut-off for these calls is given here.
Tests used:
UACC-903 [1] = experiment: Cytotoxicity against human UACC-903 cells assessed as decrease in cell viability after 24 hrs by MTS assay relative to control; format: functional, cell-based; conditions: for pIC50: UACC-903, 24 h
Outline: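 UACC 903 melanoma cells, 5×10^3 per well in DMEM with 10% FBS, were exposed after 24 h to DMSO or 5, 10 or 15 μM agent for 24 h. Viability was read by MTS tetrazolium reduction to formazan and expressed as percent of DMSO control, as the mean of three independent experiments with SEM.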

UACC-903 [2] = experiment: Cytotoxicity against human UACC-903 cells after 24 hrs by MTS assay; conditions: UACC-903, 24 h
MDA-MB-231 = experiment: Cytotoxicity against human MDA-MB-231 cells after 24 hrs by MTS assay; conditions: MDA-MB-231, 24 h
HT-1080 = experiment: Cytotoxicity against human HT1080 cells after 24 hrs by MTS assay; conditions: HT-1080, 24 h
Caco-2 = experiment: Cytotoxicity against human Caco-2 cells after 24 hrs by MTS assay; conditions: Caco-2, 24 h
UACC-903 [3] = experiment: Antitumor activity in human UACC-903 cells xenografted in Harlan Sprague-Dawley athymic nude mouse assessed as reduction in tumor size at 0.76 uM, ip administered three times per week; format: functional
Outline: (§1)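 Female athymic nude mice aged 4–6 weeks received 5×10^6 UACC 903 cells s.c. in 0.2 ml DMEM/10% FBS above both rib cages. After six days they were randomized (5 mice/group, 2 tumors/mouse) and dosed i.p. with 0.76 μmoles (3 ppm selenium) Mon/Wed/Fri; controls received DMSO vehicle. Caliper tumor volume (mm³) and body weight were recorded thrice weekly.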

UACC-903 [4] = experiment: Induction of apoptosis in human UACC-903 cells assessed as increase in caspase 7 activity after 24 hrs relative to control; format: functional, cell-based
Outline: (§2)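 Apoptosis was measured in UACC 903 cells seeded at 5×10^3 per well and treated 24 h with DMSO vehicle or increasing agent concentrations. Combined caspase-3/7 activity was read with the Apo-ONE homogeneous caspase-3/7 kit and reported as fold increase over vehicle-treated cells, averaged over three independent experiments with SEM.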

T98G = experiment: Cytotoxicity against human T98G cells after 24 hrs by MTS assay
UACC-903 [5] = experiment: Antitumor activity in human UACC-903 cells xenografted in Harlan Sprague-Dawley athymic nude mouse assessed as reduction in tumor size at 2.5 uM, ip administered three times per week; format: functional; parameters: scale not given: the % may be the effect or the level left
Outline: (§3)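 UACC 903 xenografts: 5×10^6 cells s.c. in 0.2 ml DMEM/10% FBS at both flanks of 4–6-week-old female athymic nude mice. From day six, mice were randomized (5/group, 2 tumors each) and given 2.5 μmoles i.p. three times weekly (Mon/Wed/Fri), with DMSO vehicle controls. Tumor size (calipers, mm³) and body weight were measured thrice weekly.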

PC-3 = experiment: Cytotoxicity against human PC-3 cells after 24 hrs by MTS assay; conditions: PC-3, 24 h
UACC-903 [6] = experiment: Induction of apoptosis in human UACC-903 cells assessed as increase in caspase 3 activity after 24 hrs relative to control; format: functional, cell-based; outline: as §2
UACC-903 [7] = experiment: Antiproliferative activity against human UACC-903 cells assessed as BrdU incorporation after 24 hrs by ELISA relative to control; format: functional, cell-based
Outline: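 UACC 903 cells, 5×10^3 per well, treated 24 h with DMSO vehicle or increasing concentrations of test agents. Proliferating cells were measured by BrdU incorporation with a BrdU ELISA kit. Values are expressed as percent of DMSO-treated cells, as the mean of three independent experiments with SEM.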

Mus musculus [8] = experiment: Toxicity in human UACC-903 cells xenografted in Harlan Sprague-Dawley athymic nude mouse assessed as effect on body weight at 2.5 uM, ip administered three times per week; format: organism-based; conditions: in vivo; outline: as §3
Mus musculus [9] = experiment: Toxicity in human UACC-903 cells xenografted in Harlan Sprague-Dawley athymic nude mouse assessed as effect on body weight at 0.76 uM, ip administered three times per week; format: organism-based; conditions: in vivo; outline: as §1

SMILES	pIC50 (UACC-903 [1])	pIC50 (UACC-903 [2])	pIC50 (MDA-MB-231)	pIC50 (HT-1080)	pIC50 (Caco-2)	Activity (UACC-903 [3])	Activity (UACC-903 [4])	pIC50 (T98G)	Activity (UACC-903 [1])	Activity (UACC-903 [5]) [%]	pIC50 (PC-3)	Activity (UACC-903 [6])	Activity (UACC-903 [7])	Activity (Mus musculus [8])	Activity (Mus musculus [9])
CC(=O)NC(CSC(=[Se])NCCCCc1ccccc1)C(=O)O (stereo not drawn)	5.00	4.77													
CC(=O)NC(CSC(=S)NCCCCc1ccccc1)C(=O)O (stereo not drawn)	4.62	4.62													
S=C=NCc1ccccc1 [BENZYL ISOTHIOCYANATE]		4.82	4.38	< 4.30	4.82	inactive	Dose-dependent effect	< 4.00	Dose-dependent effect	40	< 4.30	Dose-dependent effect	Dose-dependent effect	Non-toxic	
[Se]=C=NCc1ccccc1 [BENZYLISOSELENOCYANATE]		4.80	4.54	4.89	4.89		Dose-dependent effect	4.37	Dose-dependent effect		4.62	Dose-dependent effect	Dose-dependent effect		Non-toxic
[Se]=C=NCCc1ccccc1 [PHENETHYLISOSELENOCYANATE]		4.92	4.70	4.92	4.96	30%	Dose-dependent effect	4.62	Dose-dependent effect		4.80	Dose-dependent effect	Dose-dependent effect		Non-toxic
S=C=NCCc1ccccc1 [PHENETHYLISOTHIOCYANATE]		4.92	4.42	4.82	4.85	inactive	Dose-dependent effect	< 4.00	Dose-dependent effect	40	4.62	Dose-dependent effect	Dose-dependent effect	Non-toxic	
[Se]=C=NCCCCc1ccccc1 [PHENYLBUTYL ISOSELENOCYANATE]		5.00	4.68	4.96	4.92	30%	Dose-dependent effect	4.57	Dose-dependent effect		4.72	Dose-dependent effect	Dose-dependent effect		Non-toxic
S=C=NCCCCc1ccccc1 [PHENYLBUTYL ISOTHIOCYANATE]		4.80	4.57	4.82	4.57	inactive	Dose-dependent effect	4.46	Dose-dependent effect	40	4.62	Dose-dependent effect	Dose-dependent effect	Non-toxic	
[Se]=C=NCCCCCCc1ccccc1 [PHENYLHEXYL ISOSELENOCYANATE]		5.00	4.66	4.92	5.00	30%	Dose-dependent effect	4.64	Dose-dependent effect		4.85	Dose-dependent effect	Dose-dependent effect		Non-toxic
S=C=NCCCCCCc1ccccc1 [PHENYLHEXYL ISOTHIOCYANATE]		4.82	4.62	4.54	4.31	inactive	Dose-dependent effect	4.59	Dose-dependent effect	40	4.77	Dose-dependent effect	Dose-dependent effect	Non-toxic	

Reference: ChEMBL document CHEMBL1151732, “Synthesis and anticancer activity comparison of phenylalkyl isoselenocyanates with corresponding naturally occurring and synthetic isothiocyanates” (J Med Chem, 2008)
